# In ChEMBL document CHEMBL3603782, “Antimalarial benzoheterocyclic 4-aminoquinolines: Structure-activity relationship, in vivo evaluation, mechanistic and bioactivation studies” (Bioorg Med Chem, 2015):
# Legend:
# Plasmodium falciparum [1] = experiment: Antiplasmodial activity against multidrug-resistant Plasmodium falciparum K1 infected in human erythrocytes after 48 hrs by [3H]-hypoxanthine incorporation assay; type: functional, organism-based
# Summary of the method: (§1)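 Modified [3H]-hypoxanthine incorporation assay against P. falciparum NF54 (sensitive) and K1 (multidrug-resistant). Values are means of ≥2 or ≥3 independent experiments. The resistance index is the K1 IC50 divided by the NF54 IC50.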
# Plasmodium falciparum [2] = experiment: Antiplasmodial activity against chloroquine-sensitive Plasmodium falciparum NF54 infected in human erythrocytes after 48 hrs by [3H]-hypoxanthine incorporation assay; type: functional, organism-based; summary of the method: as §1
# [3] = Inhibition of beta haematin formation at 1000 uM after 5 to 6 hrs by pyridine-ferrichrome method; type: physicochemical
# Summary of the method: (§2)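 Modified β-haematin inhibition assay. Compounds from DMSO stocks, 0–1000 µM final, in duplicate. NP-40 added (30.55 µM). Haematin suspension added to give 0.5 M acetate pH 4.8 and 100 µM haematin, then incubated 5–6 h at 37 °C. Free haeme detected with pyridine/H2O/acetone/0.2 M HEPES pH 7.4 reagent (final pyridine ~5% v/v) plus acetone, and absorbance read.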
# CHO = experiment: Cytotoxicity against CHO cells by MTT assay; type: cell-based; details: Cricetulus griseus
# Summary of the method: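 CHO cells, MTT assay. Stocks 20 mg/mL in DMSO, diluted in complete medium; undissolved samples tested as suspensions. Emetine served as reference (10-fold dilutions, 6 concentrations, lowest 0.001 µg/mL). IC50 derived from full dose–response curves by non-linear fitting.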
# [4] = Drug metabolism assessed as ratio of sum of compound adduct peak area to clozapine adduct peak area by GSH trapping method; type: physicochemical
# Plasmodium falciparum [5] = experiment: Resistance index, ratio of IC50 for multidrug-resistant Plasmodium falciparum K1 to IC50 for Plasmodium falciparum W2; type: functional
# Plasmodium falciparum [6] = experiment: Resistance index, ratio of IC50 for multidrug-resistant Plasmodium falciparum K1 to IC50 for chloroquine-sensitive Plasmodium falciparum NF54; type: functional; summary of the method: as §1
# [7] = Selectivity index, ratio of IC50 for CHO cells to IC50 for chloroquine-sensitive Plasmodium falciparum NF54; type: toxicity, cell-based; details: hamster, read-out: Ratio IC50
# [8] = Inhibition of beta haematin formation after 5 to 6 hrs by pyridine-ferrichrome method; type: physicochemical; summary of the method: as §2
# [9] = Lipophilicity, log P of the compound; type: physicochemical; details: octanol/water
# [10] = Metabolic stability in human liver microsomes assessed as compound remaining at […] after 30 mins by HPLC-MS/MS analysis in presence of NADPH; type: ADME; details: read-out: Stability
# [11] = Metabolic stability in BALB/c mouse liver microsomes assessed as compound remaining at […] after 30 mins by HPLC-MS/MS analysis in presence of NADPH; type: ADME; details: read-out: Stability
# [12] = Stability of the compound by potassium cyanide trapping method; type: physicochemical
# [13] = Stability of the compound by methoxylamine trapping method; type: physicochemical
# Plasmodium berghei [14] = experiment: Antimalarial activity against GFP-transfected Plasmodium berghei ANKA infected in mouse assessed as reduction in parasitemia at 50 mg/kg, po qd administered for 4 days measured on day 4 post last dose by flow cytometric analysis relative to control; type: functional; parameters: scale not given: the % may be the effect or the level left
# Plasmodium berghei [15] = experiment: Antimalarial activity against GFP-transfected Plasmodium berghei ANKA infected in mouse assessed as mean survival days at 50 mg/kg, po qd administered for 4 days; type: functional
# Summary of the method: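 Mice (n = 3) infected with GFP-transfected P. berghei ANKA. Compound given orally, dissolved in a vehicle containing ethanol and diluted 10× with water. Multi-dose arms were dosed once daily on four consecutive days (4, 24, 48, 72 h post-infection). Parasitaemia was measured by flow cytometry, detection limit 0.1%. Activity is % reduction relative to controls. Survival was followed for 30 days.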
Compound,IC50 (Plasmodium falciparum [1]) [µM],IC50 (Plasmodium falciparum [2]) [µM],IC50 (CHO) [µM],Ratio IC50 (Plasmodium falciparum [6]),selectivity ratio [7],IC50 [8] [µM],logP [9],further results
O=[N+]([O-])c1ccc2oc(N3CCN(c4ccccc4)CC3)nc2c1,> 20,> 20,–,–,–,–,–,inhibition (INH) [3]: Not Active
CC[C@H]1CN2CCc3cc(OC)c(OC)cc3[C@@H]2C[C@@H]1C[C@H]1NCCc2cc(OC)c(OC)cc21 [EMETINE],–,–,0.104,–,–,–,–,–
Clc1ccc2c(Nc3ccc4sc(NCCN5CCCCC5)nc4c3)ccnc2c1,–,–,–,–,–,–,–,Ratio [4]: 0.88; Ratio IC50 (Plasmodium falciparum [5]): 0.54
Clc1cccc(N2CCN(c3nc4cc(Nc5ccnc6cc(Cl)ccc56)ccc4o3)CC2)c1,0.412,0.202,172,2.04,852,24.7,6.57,remaining at 0.5 h [10]: 36%; remaining at 0.5 h [11]: > 99%
O=[N+]([O-])c1ccc2oc(NCc3ccccn3)nc2c1,> 20,> 20,–,–,–,–,–,inhibition (INH) [3]: Not Active
CN(C)CCCNc1nc2cc([N+](=O)[O-])ccc2o1,11,> 20,–,–,–,–,–,inhibition (INH) [3]: Not Active
CCNc1nc2cc(Nc3ccnc4cc(Cl)ccc34)ccc2[nH]1,–,–,–,–,–,–,–,Stability [12]: Unstable; Stability [13]: Unstable; Ratio IC50 (Plasmodium falciparum [5]): 0.5
CN(C)CCCNc1nc2cc(Nc3ccnc4cc(Cl)ccc34)ccc2o1,0.149,0.019,12.6,7.84,665,174,3.44,remaining at 0.5 h [10]: 78%; remaining at 0.5 h [11]: 44%
COCCc1nc2cc(Nc3ccnc4cc(Cl)ccc34)ccc2o1,2.11,1.09,–,1.93,–,–,3.11,–
Clc1ccc2c(Nc3ccc(NCCN4CCCC4)nc3)ccnc2c1,–,–,–,–,–,–,–,Ratio IC50 (Plasmodium falciparum [5]): 4.38
CN1CCN(c2nc3cc([N+](=O)[O-])ccc3o2)CC1,> 20,> 20,–,–,–,–,–,inhibition (INH) [3]: Not Active
Clc1ccc2c(Nc3ccc4oc(NCCCN5CCOCC5)nc4c3)ccnc2c1,0.08,0.039,13.7,2.05,351,80.1,3.09,remaining at 0.5 h [10]: 27%; remaining at 0.5 h [11]: 26%
CCNc1nc2cc(Nc3ccnc4cc(Cl)ccc34)ccc2o1,–,0.466,–,2.15,–,80.2,3.75,Stability [12]: Unstable; Stability [13]: Unstable; Ratio IC50 (Plasmodium falciparum [5]): 1.88; remaining at 0.5 h [10]: 81%; remaining at 0.5 h [11]: 1%
Clc1cccc(CNc2nc3cc(Nc4ccnc5cc(Cl)ccc45)ccc3o2)c1,0.223,0.124,25.7,1.8,207,27.1,5.7,–
Clc1ccc2c(Nc3ccc4oc(NCCc5ccccn5)nc4c3)ccnc2c1,0.851,0.402,> 240,2.12,–,63,4.42,–
Clc1ccc2c(Nc3ccc4oc(NCc5ccncc5)nc4c3)ccnc2c1,1.55,0.63,> 240,2.47,–,93,4.55,–
Clc1ccc2c(Nc3ccc4oc(N5CCN(c6ccccc6)CC5)nc4c3)ccnc2c1,0.875,0.274,28.7,3.19,105,29.6,6.05,–
Clc1ccc2c(Nc3ccc4sc(NCCN5CCOCC5)nc4c3)ccnc2c1,–,–,–,–,–,–,–,Ratio [4]: 1.13; Ratio IC50 (Plasmodium falciparum [5]): 0.63
Clc1ccc2c(Nc3ccc4oc(NCc5cccnc5)nc4c3)ccnc2c1,0.704,0.309,164,2.28,532,100,4.68,–

Compound,IC50 (Plasmodium falciparum [1]) [µM],IC50 (Plasmodium falciparum [2]) [µM],IC50 (CHO) [µM],Ratio IC50 (Plasmodium falciparum [6]),selectivity ratio [7],IC50 [8] [µM],logP [9],further results
Clc1ccc2c(Nc3ccc(NCCN4CCOCC4)nc3)ccnc2c1,–,–,–,–,–,–,–,Ratio IC50 (Plasmodium falciparum [5]): 1.78
CCN(CC)CCNc1nc2cc(Nc3ccnc4cc(Cl)ccc34)ccc2o1,0.042,0.011,11.5,3.82,1040,244,–,remaining at 0.5 h [10]: 78%; remaining at 0.5 h [11]: 74%
Clc1ccc2c(Nc3ccc4oc(NCCN5CCCCC5)nc4c3)ccnc2c1,0.024,0.01,7.58,2.4,758,89,4.11,remaining at 0.5 h [10]: 71%; remaining at 0.5 h [11]: 41%; Activity (Plasmodium berghei [14]): 99.9%; MSD (Plasmodium berghei [15]): 27 days
Clc1ccc2c(Nc3ccc4[nH]c(NCCN5CCCCC5)nc4c3)ccnc2c1,–,–,–,–,–,–,–,Ratio IC50 (Plasmodium falciparum [5]): 0.02
O=[N+]([O-])c1ccc2oc(NCCN3CCCC3)nc2c1,2.93,1.64,–,–,–,–,–,inhibition (INH) [3]: Not Active
Clc1ccc2oc(N3CCN(c4ccccc4)CC3)nc2c1,> 20,> 20,–,–,–,–,–,inhibition (INH) [3]: Not Active
Clc1ccc2c(Nc3ccc4sc(NCCN5CCCC5)nc4c3)ccnc2c1,–,–,–,–,–,–,–,Ratio IC50 (Plasmodium falciparum [5]): 1.17
O=C1CCCN1CCCNc1nc2cc(Nc3ccnc4cc(Cl)ccc34)ccc2o1,0.773,1.88,29.6,0.41,15.8,97.5,2.88,–
CN1CCN(Nc2nc3cc(Nc4ccnc5cc(Cl)ccc45)ccc3o2)CC1,0.24,0.144,122,1.67,849,73.3,2.6,–
CCN(CC)c1nc2cc(Nc3ccnc4cc(Cl)ccc34)ccc2o1,1.38,0.512,229,2.69,448,50.7,4.78,–
CN(C)Cc1nc2cc(Nc3ccnc4cc(Cl)ccc34)ccc2o1,0.411,0.213,–,1.93,–,–,–,–
CCN(CC)CCCNc1nc2cc(Nc3ccnc4cc(Cl)ccc34)ccc2o1,0.085,0.014,6.37,6.07,455,165,4.12,remaining at 0.5 h [10]: 70%; remaining at 0.5 h [11]: 70%
Clc1ccc2c(Nc3ccc4oc(NCc5ccccn5)nc4c3)ccnc2c1,0.883,0.406,> 240,2.17,–,106,–,–
CN1CCN(c2nc3cc(Nc4ccnc5cc(Cl)ccc45)ccc3o2)CC1,0.099,0.051,> 240,1.94,–,71.7,3.9,remaining at 0.5 h [10]: 61%; remaining at 0.5 h [11]: 18%
CC(C)(C)Nc1nc2cc(Nc3ccnc4cc(Cl)ccc34)ccc2s1,–,–,–,–,–,–,–,Ratio [4]: 0.74; Stability [12]: Unstable; Stability [13]: Unstable; Ratio IC50 (Plasmodium falciparum [5]): 0.79
CCN(CC)CCNc1nc2cc(Nc3ccnc4cc(Cl)ccc34)ccc2[nH]1,–,–,–,–,–,–,–,Ratio IC50 (Plasmodium falciparum [5]): 4.14
Clc1ccc2c(Nc3ccc4oc(NCCN5CCOCC5)nc4c3)ccnc2c1,0.198,0.108,124,1.83,1150,80,–,–
CCN(CC)c1nc2cc([N+](=O)[O-])ccc2o1,> 20,> 20,–,–,–,–,–,inhibition (INH) [3]: Not Active
O=[N+]([O-])c1ccc2oc(NCCc3ccccn3)nc2c1,> 20,> 20,–,–,–,–,–,inhibition (INH) [3]: Not Active
